Results reported in ChEMBL document CHEMBL5058577, “EUbOPEN Chemogenomics Library 2 (Multiplex)” (2022).

System: Fibroblast
Assay: Multiplex assay against human fibroblast
Type: toxicity, cell-based
Procedure, shortened: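 Tubulin, mitochondrial-mass and membrane-permeability phenotypes are per cents of healthy-nucleus cells. Cells were gated by CellPathfinder machine learning into Hoechst high-intensity objects or normal cells, normal cells into healthy, pyknosed or fragmented nuclei, and pyknosed cells into mitotic or apoptotic. Before that, live cells stained at seeding with Hoechst33342, BioTracker Green Microtubule Cytoskeleton Dye, MitoTracker Red and Annexin V Alexa Fluor 680 were imaged on a CQ1 microscope at 37°C and 5% CO2 after compound addition.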

[1] = 12 h, 1 µM, compound concentration 1 uM, replicate 1
[2] = 12 h, 1 µM, compound concentration 1 uM, replicate 2
[3] = 12 h, 10 µM, compound concentration 10 uM, replicate 1
[4] = 12 h, 10 µM, compound concentration 10 uM, replicate 2
[5] = 24 h, 1 µM, compound concentration 1 uM, replicate 1
[6] = 24 h, 1 µM, compound concentration 1 uM, replicate 2
[7] = 24 h, 10 µM, compound concentration 10 uM, replicate 1
[8] = 24 h, 10 µM, compound concentration 10 uM, replicate 2
[9] = 48 h, 1 µM, compound concentration 1 uM, replicate 1
[10] = 48 h, 1 µM, compound concentration 1 uM, replicate 2
[11] = 48 h, 10 µM, compound concentration 10 uM, replicate 1
[12] = 48 h, 10 µM, compound concentration 10 uM, replicate 2

## S=C(NCCCc1c[nH]cn1)NCCCN(Cc1ccc(Cl)c(Cl)c1)c1ccc(Br)cn1
[1]
  Population Apoptotic (%): 40%
  Population Fragmented Nuclei (%): 13%
  Population Healthy Nuclei (%): 71%
  Population Hoechst High Intensity Objects (%): 5%
  Population Membrane Permeable-Phenotype (%): 1%
  Population Mitochondria Different-Phenotype (%): 5%
  Population Mitotic Cells (%): 60%
  Population Normal (%): 94%
  Population Pyknosed Nuclei (%): 14%
  Population Tubulin-Different-Phenotype (%): 26%
  Total Cell Count: 142
[2]
  Population Apoptotic (%): 31%
  Population Fragmented Nuclei (%): 30%
  Population Healthy Nuclei (%): 50%
  Population Hoechst High Intensity Objects (%): 4%
  Population Membrane Permeable-Phenotype (%): 5%
  Population Mitochondria Different-Phenotype (%): 6%
  Population Mitotic Cells (%): 68%
  Population Normal (%): 95%
  Population Pyknosed Nuclei (%): 18%
  Population Tubulin-Different-Phenotype (%): 37%
  Total Cell Count: 181
[3]
  Population Apoptotic (%): 47%
  Population Fragmented Nuclei (%): 27%
  Population Healthy Nuclei (%): 56%
  Population Hoechst High Intensity Objects (%): 3%
  Population Membrane Permeable-Phenotype (%): 0%
  Population Mitochondria Different-Phenotype (%): 15%
  Population Mitotic Cells (%): 52%
  Population Normal (%): 96%
  Population Pyknosed Nuclei (%): 16%
  Population Tubulin-Different-Phenotype (%): 89%
  Total Cell Count: 220
[4]
  Population Apoptotic (%): 52%
  Population Fragmented Nuclei (%): 34%
  Population Healthy Nuclei (%): 53%
  Population Hoechst High Intensity Objects (%): 5%
  Population Mitochondria Different-Phenotype (%): 10%
  Population Mitotic Cells (%): 47%
  Population Normal (%): 94%
  Population Pyknosed Nuclei (%): 12%
  Total Cell Count: 279
[5]
  Population Apoptotic (%): 69%
  Population Fragmented Nuclei (%): 15%
  Population Healthy Nuclei (%): 74%
  Population Hoechst High Intensity Objects (%): 4%
  Population Membrane Permeable-Phenotype (%): 2%
  Population Mitochondria Different-Phenotype (%): 2%
  Population Mitotic Cells (%): 30%
  Population Normal (%): 95%
  Population Pyknosed Nuclei (%): 9%
  Population Tubulin-Different-Phenotype (%): 28%
  Total Cell Count: 137
[6]
  Population Apoptotic (%): 23%
  Population Fragmented Nuclei (%): 30%
  Population Healthy Nuclei (%): 57%
  Population Hoechst High Intensity Objects (%): 1%
  Population Mitochondria Different-Phenotype (%): 6%
  Population Mitotic Cells (%): 76%
  Population Normal (%): 98%
  Population Pyknosed Nuclei (%): 11%
  Population Tubulin-Different-Phenotype (%): 42%
  Total Cell Count: 183
[7]
  Population Apoptotic (%): 66%
  Population Fragmented Nuclei (%): 22%
  Population Healthy Nuclei (%): 61%
  Population Hoechst High Intensity Objects (%): 1%
  Population Membrane Permeable-Phenotype (%): 0%
  Population Mitochondria Different-Phenotype (%): 19%
  Population Mitotic Cells (%): 33%
  Population Normal (%): 98%
  Population Pyknosed Nuclei (%): 15%
  Population Tubulin-Different-Phenotype (%): 93%
  Total Cell Count: 214
[8]
  Population Apoptotic (%): 61%
  Population Fragmented Nuclei (%): 27%
  Population Healthy Nuclei (%): 59%
  Population Hoechst High Intensity Objects (%): 4%
  Population Membrane Permeable-Phenotype (%): 2%
  Population Mitochondria Different-Phenotype (%): 7%
  Population Mitotic Cells (%): 38%
  Population Normal (%): 95%
  Population Pyknosed Nuclei (%): 13%
  Population Tubulin-Different-Phenotype (%): 95%
  Total Cell Count: 248
[9]
  Population Apoptotic (%): 75%
  Population Fragmented Nuclei (%): 27%
  Population Healthy Nuclei (%): 67%
  Population Hoechst High Intensity Objects (%): 3%
  Population Membrane Permeable-Phenotype (%): 0%
  Population Mitochondria Different-Phenotype (%): 0%
  Population Mitotic Cells (%): 25%
  Population Normal (%): 96%
  Population Pyknosed Nuclei (%): 5%
  Population Tubulin-Different-Phenotype (%): 24%
  Total Cell Count: 156
[10]
  Population Apoptotic (%): 35%
  Population Fragmented Nuclei (%): 30%
  Population Healthy Nuclei (%): 59%
  Population Hoechst High Intensity Objects (%): 4%
  Population Membrane Permeable-Phenotype (%): 5%
  Population Mitochondria Different-Phenotype (%): 3%
  Population Mitotic Cells (%): 64%
  Population Normal (%): 95%
  Population Pyknosed Nuclei (%): 10%
  Population Tubulin-Different-Phenotype (%): 36%
  Total Cell Count: 178
[11]
  Population Apoptotic (%): 62%
  Population Fragmented Nuclei (%): 27%
  Population Healthy Nuclei (%): 59%
  Population Hoechst High Intensity Objects (%): 6%
  Population Membrane Permeable-Phenotype (%): 0%
  Population Mitochondria Different-Phenotype (%): 7%
  Population Mitotic Cells (%): 37%
  Population Normal (%): 93%
  Population Pyknosed Nuclei (%): 12%
  Population Tubulin-Different-Phenotype (%): 91%
  Total Cell Count: 230
[12]
  Population Apoptotic (%): 63%
  Population Fragmented Nuclei (%): 31%
  Population Healthy Nuclei (%): 60%
  Population Hoechst High Intensity Objects (%): 5%
  Population Mitochondria Different-Phenotype (%): 1%
  Population Mitotic Cells (%): 36%
  Population Normal (%): 94%
  Population Pyknosed Nuclei (%): 7%
  Population Tubulin-Different-Phenotype (%): 86%
  Total Cell Count: 293

## N[C@](CC1c2ccccc2Oc2ccccc21)(C(=O)O)[C@H]1C[C@@H]1C(=O)O
[1]
  Population Apoptotic (%): 44%
  Population Fragmented Nuclei (%): 12%
  Population Healthy Nuclei (%): 73%
  Population Hoechst High Intensity Objects (%): 4%
  Population Membrane Permeable-Phenotype (%): 0%
  Population Mitochondria Different-Phenotype (%): 1%
  Population Mitotic Cells (%): 56%
  Population Normal (%): 95%
  Population Pyknosed Nuclei (%): 13%
  Population Tubulin-Different-Phenotype (%): 27%
  Total Cell Count: 189
[2]
  Population Apoptotic (%): 58%
  Population Fragmented Nuclei (%): 18%
  Population Healthy Nuclei (%): 59%
  Population Hoechst High Intensity Objects (%): 1%
  Population Membrane Permeable-Phenotype (%): 7%
  Population Mitotic Cells (%): 41%
  Population Normal (%): 98%
  Population Pyknosed Nuclei (%): 21%
  Population Tubulin-Different-Phenotype (%): 37%
  Total Cell Count: 113
[3]
  Population Apoptotic (%): 50%
  Population Fragmented Nuclei (%): 13%
  Population Healthy Nuclei (%): 66%
  Population Hoechst High Intensity Objects (%): 1%
  Population Membrane Permeable-Phenotype (%): 2%
  Population Mitochondria Different-Phenotype (%): 2%
  Population Mitotic Cells (%): 50%
  Population Normal (%): 98%
  Population Pyknosed Nuclei (%): 20%
  Population Tubulin-Different-Phenotype (%): 22%
  Total Cell Count: 203
[4]
  Population Apoptotic (%): 26%
  Population Fragmented Nuclei (%): 20%
  Population Healthy Nuclei (%): 59%
  Population Hoechst High Intensity Objects (%): 7%
  Population Membrane Permeable-Phenotype (%): 0%
  Population Mitochondria Different-Phenotype (%): 7%
  Population Mitotic Cells (%): 73%
  Population Normal (%): 92%
  Population Tubulin-Different-Phenotype (%): 33%
  Total Cell Count: 119
[5]
  Population Apoptotic (%): 68%
  Population Fragmented Nuclei (%): 12%
  Population Healthy Nuclei (%): 73%
  Population Hoechst High Intensity Objects (%): 2%
  Population Membrane Permeable-Phenotype (%): 2%
  Population Mitochondria Different-Phenotype (%): 2%
  Population Mitotic Cells (%): 32%
  Population Normal (%): 97%
  Population Pyknosed Nuclei (%): 13%
  Population Tubulin-Different-Phenotype (%): 25%
  Total Cell Count: 183
[6]
  Population Apoptotic (%): 33%
  Population Fragmented Nuclei (%): 27%
  Population Healthy Nuclei (%): 49%
  Population Hoechst High Intensity Objects (%): 4%
  Population Membrane Permeable-Phenotype (%): 6%
  Population Mitochondria Different-Phenotype (%): 1%
  Population Mitotic Cells (%): 66%
  Population Normal (%): 95%
  Population Pyknosed Nuclei (%): 22%
  Population Tubulin-Different-Phenotype (%): 44%
  Total Cell Count: 123
[7]
  Population Apoptotic (%): 57%
  Population Fragmented Nuclei (%): 10%
  Population Healthy Nuclei (%): 68%
  Population Hoechst High Intensity Objects (%): 1%
  Population Membrane Permeable-Phenotype (%): 1%
  Population Mitochondria Different-Phenotype (%): 3%
  Population Mitotic Cells (%): 42%
  Population Normal (%): 98%
  Population Pyknosed Nuclei (%): 20%
  Population Tubulin-Different-Phenotype (%): 30%
  Total Cell Count: 193
[8]
  Population Apoptotic (%): 35%
  Population Fragmented Nuclei (%): 18%
  Population Healthy Nuclei (%): 66%
  Population Hoechst High Intensity Objects (%): 2%
  Population Mitochondria Different-Phenotype (%): 4%
  Population Mitotic Cells (%): 64%
  Population Normal (%): 97%
  Population Pyknosed Nuclei (%): 15%
  Population Tubulin-Different-Phenotype (%): 34%
  Total Cell Count: 113
[9]
  Population Apoptotic (%): 62%
  Population Fragmented Nuclei (%): 17%
  Population Healthy Nuclei (%): 68%
  Population Hoechst High Intensity Objects (%): 2%
  Population Membrane Permeable-Phenotype (%): 0%
  Population Mitochondria Different-Phenotype (%): 2%
  Population Mitotic Cells (%): 37%
  Population Normal (%): 97%
  Population Pyknosed Nuclei (%): 14%
  Population Tubulin-Different-Phenotype (%): 26%
  Total Cell Count: 189
[10]
  Population Apoptotic (%): 23%
  Population Fragmented Nuclei (%): 36%
  Population Healthy Nuclei (%): 48%
  Population Hoechst High Intensity Objects (%): 8%
  Population Membrane Permeable-Phenotype (%): 9%
  Population Mitochondria Different-Phenotype (%): 5%
  Population Mitotic Cells (%): 76%
  Population Normal (%): 91%
  Population Tubulin-Different-Phenotype (%): 65%
  Total Cell Count: 125
[11]
  Population Apoptotic (%): 45%
  Population Fragmented Nuclei (%): 14%
  Population Healthy Nuclei (%): 68%
  Population Hoechst High Intensity Objects (%): 5%
  Population Membrane Permeable-Phenotype (%): 1%
  Population Mitochondria Different-Phenotype (%): 2%
  Population Mitotic Cells (%): 54%
  Population Normal (%): 94%
  Population Pyknosed Nuclei (%): 16%
  Population Tubulin-Different-Phenotype (%): 32%
  Total Cell Count: 198
[12]
  Population Apoptotic (%): 27%
  Population Fragmented Nuclei (%): 27%
  Population Healthy Nuclei (%): 63%
  Population Hoechst High Intensity Objects (%): 3%
  Population Membrane Permeable-Phenotype (%): 2%
  Population Mitotic Cells (%): 72%
  Population Normal (%): 96%
  Population Pyknosed Nuclei (%): 9%
  Population Tubulin-Different-Phenotype (%): 28%
  Total Cell Count: 115
